# Assay outcomes from PubChem.
# Sampled rows, rich in hits. Any-hit rate of the full collection: about 5.3%.
# T cruzi inh = inhibitors of intracellular T. cruzi growth, primary screen, luminescence, NIH3T3 host cells. T. cruzi beta-gal in NIH3T3, 90 h. inhibition, % (concentration not given with the values). 300,000 compounds, 1.4% hits. AID 1885, 2009;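 active = mean inhibition across valid replicates above about 55%, limit read from the data; inconclusive = mean below that limit but half or more replicates reach it; inactive = mean below it, under half of replicates reach it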;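 note: signal also drops with host cell toxicity which is not excluded here; 0% = plate median of DMSO wells and 100% = zero luminescence signal; higher percent means less beta-gal luminescence so fewer parasites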
#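 assay system = mouse NIH/3T3 fibroblasts infected with β-gal-expressing T. cruzi Tulahuen C4 | input = 5,000 NIH/3T3 host cells per well | buffer or medium = DMEM plus 2% FBS | timing = 3 h host attachment, then at least 90 h co-culture | measured by = GalScreen luminescence, 60 min | evaluation = luminescence reflecting intracellular parasite burden, expressed as percent inhibition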
# Beta cell apopt = inhibitors of cytokine-induced beta cell apoptosis, primary screen, luminescence; INS-1E cytokine-induced death, ATP luminescence, 48 h; percent of positive-control rescue, neutral wells zero; protection from apoptosis, % (concentration not given with the values); 300,000 compounds, 0.8% hits; AID 435005, 2010;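 active = Every replicate reaches about 75%, or at least half do and their mean reaches it too, limit read from the data; inconclusive = At least half of replicates reach the limit but their mean does not; inactive = Under half of replicates reach the limit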;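 note: 0% = cytokine-treated negative control wells and 100% = positive control rescue; higher means more ATP so stronger rescue from cytokine killing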
# Calb FLC = C. albicans growth inhibition with fluconazole, primary screen, CaCi-2 strain, Alamar Blue fluorescence. C. albicans CaCi-2 + fluconazole, 48 h. growth inhibition, % (concentration not given with the values). 300,000 compounds, 0.57% hits;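 active = growth inhibition above about 58% in most replicates, limit read from the data, passing the limit was not always enough; inconclusive = exactly half the replicates above a set limit; inactive = most replicates below a set limit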;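 note: all wells also contain fluconazole at 8 µg/ml as a sub-toxic cotreatment; 0% = median of DMSO wells and 100% = median of geldanamycin control wells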
# Mdm2 MdmX PPI = inhibitors of human Mdm2-MdmX association, primary screen, cell-based, luminescence, split luciferase, SaOS-2, uHTS. Protein Mdm4 (Homo sapiens) + E3 ubiquitin-protein ligase Mdm2 (Homo sapiens), …. SaOS-2 split-luciferase Mdm2/MdmX complementation. inhibition, % at 8 µM. 330,000 compounds, 3% hits. AID 485346, 2010;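 active = inhibition of at least 50% at 8 µM in the primary screen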
# Target sequence (O15151 whole entry, looked up): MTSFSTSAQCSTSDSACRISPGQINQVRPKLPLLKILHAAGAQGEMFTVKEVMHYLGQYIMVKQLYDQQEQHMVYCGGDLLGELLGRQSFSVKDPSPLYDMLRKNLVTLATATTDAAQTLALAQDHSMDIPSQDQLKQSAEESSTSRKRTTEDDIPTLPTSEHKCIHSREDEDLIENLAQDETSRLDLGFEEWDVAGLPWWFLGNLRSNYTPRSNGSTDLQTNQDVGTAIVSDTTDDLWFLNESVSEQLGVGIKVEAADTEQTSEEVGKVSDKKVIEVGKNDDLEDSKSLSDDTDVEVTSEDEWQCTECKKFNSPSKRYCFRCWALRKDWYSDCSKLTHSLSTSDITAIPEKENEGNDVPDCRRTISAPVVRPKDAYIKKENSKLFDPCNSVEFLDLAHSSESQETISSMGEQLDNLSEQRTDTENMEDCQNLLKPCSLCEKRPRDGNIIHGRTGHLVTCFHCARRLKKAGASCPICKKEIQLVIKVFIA
# Target sequence (Q00987 whole entry, looked up): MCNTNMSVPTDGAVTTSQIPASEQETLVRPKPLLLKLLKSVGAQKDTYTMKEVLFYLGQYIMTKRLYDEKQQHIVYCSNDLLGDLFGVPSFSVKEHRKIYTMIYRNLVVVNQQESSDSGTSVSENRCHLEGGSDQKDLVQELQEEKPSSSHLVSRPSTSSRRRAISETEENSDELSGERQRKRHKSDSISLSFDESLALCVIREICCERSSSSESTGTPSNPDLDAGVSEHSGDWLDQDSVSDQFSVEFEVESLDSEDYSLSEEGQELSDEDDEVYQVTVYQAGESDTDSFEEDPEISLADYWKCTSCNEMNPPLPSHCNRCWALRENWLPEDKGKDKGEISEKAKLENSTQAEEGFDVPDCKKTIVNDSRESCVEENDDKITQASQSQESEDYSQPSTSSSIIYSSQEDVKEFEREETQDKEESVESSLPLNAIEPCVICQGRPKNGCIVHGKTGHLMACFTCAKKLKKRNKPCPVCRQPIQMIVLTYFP
# NALP3 yeast inh = NALP3 inflammasome inhibitors in reconstituted yeast, primary screen, luminescence, uHTS; Yeast reconstituted NLRP3/ASC/caspase-1, beta-gal luminescence, 24 h; AID 2825, 2010; 330,000 compounds, 0.39% hits; inhibition, % at 10 µM;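 active = inhibition of 50% or more; inactive = inhibition below 50%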;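 note: plate controls were induced DMSO wells for no effect and uninduced yeast grown without galactose for full effect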
# CSC inhib = cancer stem cell viability inhibitors, primary screen, luminescence. inhibition, % at 7.5 µM. cancer stem cell-like cells viability. 300,000 compounds, 1.1% hits. AID 2717, 2010; in the data active = inhibition above about 75%; inconclusive = no clear call, values can overlap the other calls; tested in HMLE shEcad cells
# Mdm2-MdmX conf = Mdm2-MdmX complex disruptors, retested hits, confirmation, luminescence, single concentration; shares compounds with Mdm2 MdmX PPI; 10,000 compounds, 55% hits; inhibition, % at 8 µM; Mdm2-MdmX binding, luminescent assay; in the data active = inhibition above about 40%
# Full FLuc ctr = full-length luciferase signal inhibition, confirmation, counter-screen for Mdm2/MdmX interaction inhibitor project, cell-based, single concentration, SaOS-2. shares compounds with Mdm2 MdmX PPI. SaOS-2 full-length luciferase counterscreen, luminescence. inhibition, % at 8 µM. 6,200 compounds, 77% hits. AID 504607, 2011;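 active = mean inhibition at 8 µM reaching about 37%, which flags the compound as non-specific, limit read from the data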;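 note: p53-null SaOS-2 cells with luciferase driven by a doxycycline-inducible promoter; compound on cells about two nights before reading with doxycycline added after day one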
# * hit, by the source's call; ? = inconclusive; . = not tested or not shown.
SMILES,T cruzi inh,Beta cell apopt,Calb FLC,Mdm2 MdmX PPI,NALP3 yeast inh,CSC inhib,Mdm2-MdmX conf,Full FLuc ctr
CSc1ccc(-c2nnn(CC(=O)NCc3ccccc3)n2)cc1,1,2,-17,50,19,31,30,.
Cc1cc(C)c(-c2csc(NC(=O)/C=C/c3cccs3)n2)c(C)c1,13,8,1,70*,7,28,61*,72*
CN(Cc1ccccc1)C(=O)c1ccc(NC(=O)C2CCN(C(=O)OC(C)(C)C)CC2)cc1,.,4,.,76*,6,12,59*,32
CCOc1ccc(N2CC(C(=O)Nc3nnc(SCCOC)s3)CC2=O)cc1 (centres undefined),-5,0,-3,20,13,-34,.,.
Cc1cc(OCC(=O)Nc2ccc(CN3CCOCC3)cc2)c2c(C)c(C)c(=O)oc2c1,32,-1,-3,58*,8,-3,24,.
O=[N+]([O-])c1cc(C(F)(F)F)ccc1NCCc1ccccn1,-7,3,14,-14,31,-2,.,.
O=C(CSc1nc2ccc([N+](=O)[O-])cc2[nH]1)NCCc1ccccc1,-5,9,39,8,1,2,.,.
Cc1cc(C)c2c(=O)[nH]n(C3CC(C)N(C)CC3C)c2n1 (centres undefined),2,-4,-20,7,-5,-12,.,.
COc1ccc(C(C(=O)NCC2CCCO2)N(Cc2ccc(F)cc2)C(=O)CNC(=O)c2ccco2)cc1OC (centres undefined),-8,-6,-3,5,17,-8,.,.
N#Cc1c(Nc2ccccc2)s[nH]c1=O,-7,-4,-4,5,10,1,.,.
O=C(Nc1ccc(SC(F)F)cc1)c1cccc2nc3ccccc3nc12,24,40,9,78*,18,17,17,.
CCOc1ccc(C(=O)N[C@H](C(=O)Nc2cccc(S(=O)(=O)N3CCCCC3)c2)C(C)C)cc1,9,3,3,51*,5,7,32,.
Oc1ccccc1/C=N/Nc1nccnc1Cl,27,94*,97*,71*,33,88*,65*,31
CCOC(=O)N1CCC(NC(=O)c2ccc3c(c2)N(CC)CCS3)CC1,8,-4,-1,19,14,-5,.,.
O=c1cc(Nc2ccc3c(c2)OCCO3)[nH]c(=O)n1C1CCCCC1,-1,4,-21,55*,-8,-3,53*,58*
CN1/C(=C\C(=O)COC(=O)c2ccco2)C(C)(C)c2ccccc21,-4,12,-37,10,16,-2,.,.
C=CCOc1ccc(CNc2nn[nH]n2)cc1OC,-8,-3,?,-12,-19,-11,.,.
Cc1ccc(-c2nnn(CC(=O)N(c3ccc(F)cc3)C(C(=O)NC3CCCC3)c3ccncc3)n2)o1 (centres undefined),0,-1,19,17,-9,-1,.,.
COc1ccc(-c2cc3nc(C)n(N)c(=O)c3s2)cc1,-4,53,-11,89*,39,97*,88*,56*
COc1ccc(NC2=C(C)C(=O)CC2)cc1,-15,-9,-6,59*,20,6,39,90*
Cc1ccc2nc(-c3ccc(NC(=S)NC4CC(C)(C)NC(C)(C)C4)cc3)sc2c1,14,0,74*,99*,24,4,-35,.
N=C(N)SCCc1cccc(CCSC(=N)N)c1,-1,-10,.,15,26,-13,.,.
N=c1oc2ccc3ccccc3c2cc1C(N)=S,3,-7,8,87*,17,2,46*,66*
CCC(=O)c1ccc2c(c1)OCCO2,-7,-2,4,-11,21,9,.,.
Cc1cc(NC(=O)CN2CCCCCCC2)no1,-1,-5,30,-3,10,-11,.,.
SMILES,T cruzi inh,Beta cell apopt,Calb FLC,Mdm2 MdmX PPI,NALP3 yeast inh,CSC inhib,Mdm2-MdmX conf,Full FLuc ctr
COC(=O)c1ccc(OCCN2CCCCCC2)cc1,13,-1,8,13,12,-3,.,.
COc1ccc(C(=O)Nc2nc3ccccc3s2)c(OC)c1,26,45,-3,100*,37,68,99*,52*
COc1ccc(-c2ccc(OC)c([C@H]3[C@@H]4C=CCC[C@@]4(C)C(=O)N3Cc3ccccc3)c2)cc1OC,13,5,17,2,22,28,.,.
CC(C)C[C@H](N)c1nnc(SCC(=O)Nc2ccc(Br)cc2)o1,0,-6,0,-4,0,-25,.,.
CC(/C=C1\SC(=S)N(CCC(=O)Nc2ccc(O)cc2)C1=O)=C\c1ccccc1,7,2,-5,62*,4,40,23,.
COCCN(C(=O)CSc1nnc(-c2ccc(C)c(C)c2)o1)c1c(N)n(CC(C)C)c(=O)[nH]c1=O,-1,-6,4,17,4,-9,.,.
Cc1c(CCOC(=O)c2ccc(Cl)cc2Cl)sc[n+]1CC(=O)c1ccccc1,.,-5,.,32,14,-10,.,.
Cc1cccc(CSC(Nc2ccc(F)cc2)=C(C#N)C#N)c1,0,106*,46,94*,12,-26,89*,50*
CCCC(=O)NC(c1ccc(C)cc1)c1ccc2cccnc2c1O (centres undefined),72*,112*,86*,81*,17,110*,87*,53*
Cc1ccc2cc(CN(CC3CCCO3)C(=S)NCc3ccco3)c(=O)[nH]c2c1C (centres undefined),4,-6,-1,83*,0,1,58*,37*
Cc1ccc(CC(=O)NCc2ccc(Cl)cc2)cc1,-102,16,2,42,14,59,.,.
CCN(CC)S(=O)(=O)c1cc(NC(=O)Cn2ncc(Cl)c(Cl)c2=O)ccc1C,?,-15,-12,100*,17,?,100*,50*
O=C(Nc1cc([N+](=O)[O-])ccc1Cl)c1ccc2c(c1)OCO2,2,0,-18,74*,-3,-2,16,.
Cc1ccc(-n2c(-c3ccccc3)cc(/C=N/NC(=O)CC#N)c2-c2ccccc2)cc1,65*,123*,-9,55*,9,19,20,.
CCC(=O)Nc1cccc(NC(=O)c2cc3ccccc3o2)c1,0,-2,-2,-22,26,7,.,.
CC(=O)Nc1ccc(Nc2ccc3c4c(cc(=O)n3C)-c3ccccc3C(=O)c24)cc1,56*,18,-1,59*,25,6,30,.
